Experimental data published in ChEMBL document CHEMBL3351525, “Synthesis of tripeptides containing D-Trp substituted at the indole ring, assessment of opioid receptor binding and in vivo central antinociception” (J Med Chem, 2014).
Blank lines part the entries; values can stand above or below the molecule they belong to. Activity calls are given as the source filed them. Where a SMILES comes first, the peptide text is derived from it. [ ]: non-standard residue; d: D form.

Experiments:
[1] = molecular target: Delta-type opioid receptor (Homo sapiens, UniProt P41143); experiment: Displacement of [3H]diprenorphine from human delta opioid receptor expressed in HEK293 cells by scintillation counting; assay type: cell-based
Delta-type opioid receptor, sequence (P41143 whole entry): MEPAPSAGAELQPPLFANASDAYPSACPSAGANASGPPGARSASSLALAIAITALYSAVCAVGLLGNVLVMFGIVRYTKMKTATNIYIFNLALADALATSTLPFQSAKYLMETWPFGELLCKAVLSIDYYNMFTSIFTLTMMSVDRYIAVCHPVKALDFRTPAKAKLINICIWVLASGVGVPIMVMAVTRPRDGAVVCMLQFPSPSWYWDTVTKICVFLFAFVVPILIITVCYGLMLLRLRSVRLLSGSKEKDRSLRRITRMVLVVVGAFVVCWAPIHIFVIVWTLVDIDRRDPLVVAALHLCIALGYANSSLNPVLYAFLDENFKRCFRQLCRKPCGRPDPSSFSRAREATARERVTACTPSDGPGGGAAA

[2] = molecular target: Kappa-type opioid receptor (Homo sapiens, UniProt P41145); experiment: Displacement of [3H]U69593 from human kappa opioid receptor expressed in HEK293 cells by scintillation counting; assay type: cell-based
Kappa-type opioid receptor, sequence (P41145 whole entry): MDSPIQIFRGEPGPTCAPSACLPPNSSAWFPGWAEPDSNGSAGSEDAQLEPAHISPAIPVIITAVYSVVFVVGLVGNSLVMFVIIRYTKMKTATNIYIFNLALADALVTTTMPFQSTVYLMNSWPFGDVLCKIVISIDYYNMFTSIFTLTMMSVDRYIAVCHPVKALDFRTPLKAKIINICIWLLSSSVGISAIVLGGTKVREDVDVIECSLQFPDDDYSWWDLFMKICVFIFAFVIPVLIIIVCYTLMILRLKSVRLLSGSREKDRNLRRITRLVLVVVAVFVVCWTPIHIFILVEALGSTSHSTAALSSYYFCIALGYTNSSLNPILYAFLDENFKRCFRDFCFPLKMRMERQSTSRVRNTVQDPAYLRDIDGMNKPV

Mu-type opioid receptor = Mu-type opioid receptor (Homo sapiens, UniProt P35372); experiment: Displacement of [3H]DAMGO from human mu opioid receptor expressed in HEK293 cells by scintillation counting; assay type: cell-based
Mu-type opioid receptor, sequence (P35372 whole entry): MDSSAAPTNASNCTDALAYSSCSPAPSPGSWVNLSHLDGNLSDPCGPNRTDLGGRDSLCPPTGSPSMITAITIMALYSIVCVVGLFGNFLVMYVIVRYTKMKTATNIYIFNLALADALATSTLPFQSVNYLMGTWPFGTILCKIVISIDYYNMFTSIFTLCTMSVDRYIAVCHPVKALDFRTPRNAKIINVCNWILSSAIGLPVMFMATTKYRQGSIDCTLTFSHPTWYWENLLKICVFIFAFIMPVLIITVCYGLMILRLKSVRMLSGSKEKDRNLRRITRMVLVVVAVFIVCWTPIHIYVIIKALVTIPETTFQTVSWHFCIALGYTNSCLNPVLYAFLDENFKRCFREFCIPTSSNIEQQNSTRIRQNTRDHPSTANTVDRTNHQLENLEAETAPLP

Mus musculus [3] = experiment: Toxicity in icv dosed CD-1 mouse assessed as locomotor activity; assay type: organism-based; details: in vivo, icv_or_intrathecal
Mus musculus [4] = experiment: Antinociceptive activity in CD-1 mouse assessed as increase in tail-flick latency period at 20 mg/kg, ip at 30 mins by tail flick test; assay type: functional; details: for MPE: route intraperitoneal
Mus musculus [5] = experiment: Toxicity in icv dosed CD-1 mouse assessed as circling behavior; assay type: organism-based; details: in vivo, icv_or_intrathecal
Mus musculus [6] = experiment: Toxicity in icv dosed CD-1 mouse assessed as grooming; assay type: organism-based; details: in vivo, icv_or_intrathecal
Mus musculus [7] = experiment: Toxicity in icv dosed CD-1 mouse assessed as straub tail; assay type: organism-based; details: in vivo, icv_or_intrathecal
Mus musculus [8] = experiment: Antinociceptive activity in CD-1 mouse assessed as increase in tail-flick latency period at 20 mg/kg, ip at 15 mins by tail flick test; assay type: functional; details: for MPE: route intraperitoneal
[9] = Stability in mouse serum assessed as drug degradation after 3 hrs incubation; assay type: ADME; details: read-out: Drug degradation
How it was run: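 Peptide incubated in mouse serum for 3 h; degradation assessed.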

Mus musculus [10] = experiment: Antinociceptive activity in CD-1 mouse assessed as increase in tail-flick latency period at 2.5 microg, icv at 10 mins by tail flick test; assay type: functional
Mus musculus [11] = experiment: Antinociceptive activity in ip dosed CD-1 mouse assessed as increase in tail-flick latency period at 30 mins by tail flick test; assay type: functional, organism-based
How it was run: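 Tail immersed in 52 ± 0.5 °C water; withdrawal latency measured. Pre-treatment control latency recorded; mice not flicking within 5 s excluded. Vehicle or peptide given ip at 10, 20 or 40 mg/kg. Latency read at 5, 15, 30, 45 and 60 min post-dose, 10 s cutoff. Response expressed as % maximal possible effect (MPE%).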

Mus musculus [12] = experiment: Antinociceptive activity in icv dosed CD-1 mouse assessed as increase in tail-flick latency period at 10 mins by tail flick test; assay type: functional, organism-based
How it was run: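 Hot-water (52 ± 0.5 °C) tail-immersion test after icv injection at 2.5, 5 or 10 μg/mouse, compared with vehicle. Withdrawal latency measured with a 10 s cutoff. Response expressed as % maximal possible effect (MPE%).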

Mus musculus [13] = experiment: Antinociceptive activity in CD-1 mouse assessed as increase in tail-flick latency period at 40 mg/kg, ip at 30 mins by tail flick test; assay type: functional; details: route intraperitoneal
Mus musculus [14] = experiment: Antinociceptive activity in CD-1 mouse assessed as increase in tail-flick latency period at 10 microg, icv at 10 mins by tail flick test; assay type: functional
Mus musculus [15] = experiment: Antinociceptive activity in CD-1 mouse assessed as increase in tail-flick latency period at 5 microg, icv at 10 mins by tail flick test; assay type: functional

- Ki (Mu-type opioid receptor): > 100000 nM
SMILES: CC(=O)N[C@H](Cc1c[nH]c2c(C)cccc12)C(=O)N[C@@H](Cc1ccccc1)C(=O)NCC(N)=O

- Ki [1]: > 100000 nM
- Ki [2]: > 100000 nM
- Ki (Mu-type opioid receptor): 114 nM
SMILES: CC(=O)N[C@H](Cc1c[nH]c2ccc(Br)cc12)C(=O)N[C@@H](Cc1ccccc1)C(=O)NCC(N)=O

- Ki (Mu-type opioid receptor): > 100000 nM
SMILES: CC(=O)N[C@H](Cc1c[nH]c2ccc(F)cc12)C(=O)N[C@@H](Cc1ccccc1)C(=O)NCC(N)=O

- Ki (Mu-type opioid receptor): > 100000 nM
SMILES: CC(=O)N[C@H](Cc1c[nH]c2cc(Cl)ccc12)C(=O)N[C@@H](Cc1ccccc1)C(=O)NCC(N)=O

- Ki (Mu-type opioid receptor): > 100000 nM
SMILES: CC(=O)N[C@H](Cc1c(C)[nH]c2ccc(Cl)cc12)C(=O)N[C@@H](Cc1ccccc1)C(=O)NCC(N)=O

- Ki [1]: > 100000 nM
- Ki [2]: > 100000 nM
- Ki (Mu-type opioid receptor): 426 nM
SMILES: CC(=O)N[C@H](Cc1c[nH]c2ccc(C)cc12)C(=O)N[C@@H](Cc1ccccc1)C(=O)NCC(N)=O

- Ki (Mu-type opioid receptor): 20.8 nM
SMILES: CC(=O)N[C@H](Cc1c[nH]c2ccc(Cl)cc12)C(=O)N[C@@H](Cc1ccccc1)C(=O)NCC(N)=O

- Ki (Mu-type opioid receptor): 5.7 nM
SMILES: CC(=O)N[C@H](Cc1c[nH]c2cc(F)ccc12)C(=O)N[C@@H](Cc1ccccc1)C(=O)NCC(N)=O

- Ki [1]: > 100000 nM
- Ki [2]: > 100000 nM
- Ki (Mu-type opioid receptor): 314 nM
SMILES: CC(=O)N[C@H](Cc1c(C)[nH]c2ccccc12)C(=O)N[C@@H](Cc1ccccc1)C(=O)NCC(N)=O

The next lines start with the molecule.

SMILES: CC(=O)N[C@H](Cc1c[nH]c2c(Br)cccc12)C(=O)N[C@@H](Cc1ccccc1)C(=O)NCC(N)=O
- Ki [1]: > 100000 nM
- Ki [2]: > 100000 nM
- Ki (Mu-type opioid receptor): 190 nM

SMILES: CC(=O)N[C@H](Cc1c(C)[nH]c2c(Br)cccc12)C(=O)N[C@@H](Cc1ccccc1)C(=O)NCC(N)=O
- Activity (Mus musculus [3]): Non-toxic
- MPE (Mus musculus [4]): 32%
- Activity (Mus musculus [5]): Non-toxic
- Ki [1]: > 100000 nM
- Activity (Mus musculus [6]): Non-toxic
- Ki [2]: > 100000 nM
- Activity (Mus musculus [7]): Non-toxic
- MPE (Mus musculus [8]): 33%
- Ki (Mu-type opioid receptor): 4.03 nM

SMILES: O=C1CNC(=O)[C@H](Cc2ccccc2)NC(=O)[C@@H](Cc2c[nH]c3ccccc23)NC(=O)CNC(=O)[C@H](Cc2ccc(O)cc2)N1
- Activity (Mus musculus [3]): Non-toxic
- MPE (Mus musculus [4]): 32%
- Activity (Mus musculus [5]): Non-toxic
- Ki [1]: 24 nM
- metabolised at 3 h [9]: < 10%
- Activity (Mus musculus [6]): Non-toxic
- Ki [2]: > 100000 nM
- Activity (Mus musculus [7]): Non-toxic
- MPE (Mus musculus [8]): 22%
- Ki (Mu-type opioid receptor): 3.6 nM

SMILES: CC(=O)N[C@H](Cc1c[nH]c2ccc([N+](=O)[O-])cc12)C(=O)N[C@@H](Cc1ccccc1)C(=O)NCC(N)=O
- Activity (Mus musculus [10]): 25%
- Activity (Mus musculus [3]): Non-toxic
- Activity (Mus musculus [5]): Non-toxic
- Ki [1]: > 100000 nM
- Activity (Mus musculus [11]): Dose-dependent effect
- Activity (Mus musculus [12]): Dose-dependent effect
- metabolised at 3 h [9]: 7%
- Activity (Mus musculus [6]): Non-toxic
- Ki [2]: > 100000 nM
- MPE (Mus musculus [13]): 48%
- Activity (Mus musculus [14]): 47%
- Activity (Mus musculus [15]): 49%
- Activity (Mus musculus [7]): Non-toxic
- Ki (Mu-type opioid receptor): 51.9 nM

SMILES: CC(=O)N[C@H](Cc1c[nH]c2ccccc12)C(=O)N[C@@H](Cc1ccccc1)C(N)=O (Ac-[dW]-Phe-NH2)
- Activity (Mus musculus [3]): Non-toxic
- Activity (Mus musculus [4]): inactive
- Activity (Mus musculus [5]): Non-toxic
- Activity (Mus musculus [6]): Non-toxic
- Activity (Mus musculus [7]): Non-toxic
- Activity (Mus musculus [8]): inactive

SMILES: CC(=O)N[C@H](Cc1c[nH]c2ccccc12)C(=O)N[C@@H](Cc1ccccc1)C(=O)NCC(N)=O (Ac-[dW]-Phe-Gly-NH2)
- Activity (Mus musculus [3]): Non-toxic
- MPE (Mus musculus [4]): 37%
- Activity (Mus musculus [5]): Non-toxic
- Activity (Mus musculus [6]): Non-toxic
- Activity (Mus musculus [7]): Non-toxic
- MPE (Mus musculus [8]): 19%
